Measurements from ChEMBL document CHEMBL3576763, “Synthesis and Biological Activities of 5-Thio-α-GalCers” (2015).
Activity calls are given as the source filed them. The calls are words filed in the database; no cut-off is given here.

Key:
Mus musculus [1] = assay: Immunostimulatory activity in B6 mouse assessed as induction of IL-4 production in serum at 100 ug/kg, ip measured up to 12 hrs by ELISA; format: functional, organism-based
Summary of the method: (§1)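 Glycolipid given intraperitoneally to B6 mice at 100 μg/kg. Serum IFN-γ and IL-4 measured at several time points after injection. Two mice per group, each mouse's serum assayed individually at each time.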

Mus musculus [2] = assay: Immunostimulatory activity in B6 mouse assessed as induction of IFN-gamma production in serum at 100 ug/kg, ip after 24 hrs by ELISA; format: functional; summary of the method: as §1
Mus musculus [3] = assay: Immunostimulatory activity in B6 mouse assessed as induction of IL-4 production in serum at 100 ug/kg, ip measured after 12 hrs by ELISA; format: functional, organism-based; summary of the method: as §1
iNKT [4] = assay: Immunostimulatory activity in B6 mouse iNKT cells assessed as induction of IFN-gamma production at 1000 ng/ml incubated for 16 hrs followed by brefeldin A addition measured after 2 hrs by flow cytometric analysis (reference value: 0.6%); format: functional
Summary of the method: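 Mouse splenocytes stimulated with glycolipid in vitro; IFN-γ measured in cells gated as CD3+DX5+CD1d tetramer+ NKT cells. Control cells held in complete 1640 medium only; PMA plus ionomycin used as positive control.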

Mus musculus [5] = assay: Immunostimulatory activity in B6 mouse assessed as induction of IL-4 production in serum at 100 ug/kg, ip measured at 3 hrs by ELISA; format: functional, organism-based; summary of the method: as §1
Mus musculus [6] = assay: Immunostimulatory activity in B6 mouse assessed as induction of IFN-gamma production in serum at 100 ug/kg, ip measured at 6 to 24 hrs by ELISA; format: functional; summary of the method: as §1
Mus musculus [7] = assay: Immunostimulatory activity in B6 mouse assessed as induction of IFN-gamma production in serum at 100 ug/kg, ip by ELISA; format: functional, organism-based; summary of the method: as §1
iNKT [8] = assay: Immunostimulatory activity in B6 mouse iNKT cells assessed as induction of IFN-gamma production incubated for 16 hrs followed by brefeldin A addition measured after 2 hrs by flow cytometric analysis in presence of ionomycin (reference value: 0.6%); format: functional

CCCCCCCCCCCCCCCCCCCCCCCCCC(=O)N[C@@H](CO[C@H]1S[C@H](CO)[C@H](O)[C@H](O)[C@H]1O)[C@H](O)[C@H](O)CCCCCCCCCCCCCC
Activity (Mus musculus [1]): Active
Activity (Mus musculus [2]): 1722 pg/mL
Activity (Mus musculus [3]): inactive
Activity (iNKT [4]): 8.5%

CCCCCCCCCCCCCCCCCCCCCCCCCC(=O)N[C@@H](CO[C@H]1O[C@H](CO)[C@H](O)[C@H](O)[C@H]1O)[C@H](O)[C@H](O)CCCCCCCCCCCCCC [RGI-7000]
Activity (Mus musculus [5]): Active
Activity (Mus musculus [6]): 2127 pg/mL
Activity (iNKT [4]): 4.1%

CCCCCCCCCCCCCC[C@@H](O)[C@@H](O)[C@H](CO[C@H]1S[C@H](CO)[C@H](O)[C@H](O)[C@H]1O)NC(=O)CCCCCCC
Activity (Mus musculus [7]): inactive
Activity (Mus musculus [3]): inactive
Activity (iNKT [4]): 1.4%

CCCCCCCCCCCCCC[C@@H](O)[C@@H](O)[C@H](CO[C@H]1S[C@H](CO)[C@H](O)[C@H](O)[C@H]1O)NC(=O)CCCCCCCCCCCCC
Activity (Mus musculus [7]): Active
Activity (Mus musculus [1]): inactive
Activity (Mus musculus [3]): inactive
Activity (iNKT [4]): 6%

CCCCCCCCCCCCCC(=O)O[C@@H]1[C@@H](C)[C@@]2(O)[C@@H](C=C(CO)C[C@]3(O)C(=O)C(C)=C[C@@H]23)[C@@H]2C(C)(C)[C@]12OC(C)=O [PHORBOL MYRISTATE ACETATE]
Activity (iNKT [8]): 8.5%
